Screens: PubChem, The Scripps Research Institute Molecular Screening Center
NPY-Y1 PAM-ag – potentiators or agonists of human neuropeptide Y receptor Y1. 220,000 tested, 0.37% active. NPY-Y1 expressing cells, potentiator/agonist activation. activation, % at 3.6 µM. P25929; in the data active = activation above about 33%, passing the limit was not always enough;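 also: cells stimulated with NPY at EC10 then isoproterenol at EC100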
Target sequence (P25929 whole entry, looked up): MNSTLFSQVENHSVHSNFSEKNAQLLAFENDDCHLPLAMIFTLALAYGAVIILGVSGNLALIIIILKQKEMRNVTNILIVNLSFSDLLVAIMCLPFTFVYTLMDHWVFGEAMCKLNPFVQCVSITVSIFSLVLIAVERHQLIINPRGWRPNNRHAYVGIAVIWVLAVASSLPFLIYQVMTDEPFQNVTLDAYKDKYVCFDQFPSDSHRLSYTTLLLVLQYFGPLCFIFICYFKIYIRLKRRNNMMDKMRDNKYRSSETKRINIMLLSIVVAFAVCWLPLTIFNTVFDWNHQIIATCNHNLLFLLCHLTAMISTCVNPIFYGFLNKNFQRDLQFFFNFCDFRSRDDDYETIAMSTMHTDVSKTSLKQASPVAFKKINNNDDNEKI
NPY Y2 blocker – blocks the human neuropeptide Y Y2 receptor | P49146 | NPY-Y2 expressing cells, antagonist mode | inhibition, % at 2.7 µM | 140,000 tested, 0.99% active; in the data active = inhibition above about 17%
NPY Y1 blocker – NPY-Y1 (human) receptor antagonism; P25929; HEK293-CNG Y1 cells, membrane potential fluorescence; NPY at EC95, then isoproterenol; inhibition, % at 3.6 µM; 200,000 tested, 1% active;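 active = inhibition above the campaign mean inhibition of all tested compounds plus 3 SD, cut at about 20% in these data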
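Material: HEK293 cells with Y1 receptor plus CNG channel; times: compound incubation 1 h at room temperature, readout 45 min post-stimulation; signal: fluorescence, membrane potential probe; read-out basis: fluorescence ratio normalized to % inhibition between controls; benchmarks: full-block control isoproterenol-only wells, zero-block control NPY plus isoproterenol wells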
NPY2 pot ag – human NPY-Y2 potentiation or agonism, primary screen; P49146; cells expressing NPY-Y2, potentiator/agonist read-out; activation, % at 3.6 µM; 220,000 tested, 0.45% active; AID 1359; in the data active = activation above about 27%;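 also: cells stimulated with NPY near EC25 plus isoproterenol at EC100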
NPY1 antag ctr – counter-screen for NPY-Y2 antagonists: human NPY-Y1 antagonism; shares compounds with NPY Y2 blocker; cell-based NPY-Y1 antagonism counterscreen; inhibition, % at 3.6 µM; 710 tested, 19% active; in the data active = inhibition above about 20%;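 also: cells challenged with NPY then isoproterenol with cAMP sensed through a CNG channel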
NPY-Y2 ant conf – confirmation of human neuropeptide Y receptor Y2 antagonists | shares compounds with NPY Y2 blocker | HEK293 NPY-Y2 CNG channel, membrane potential fluorescence | inhibition, % at 2.8 µM | 710 tested, 32% active | AID 1257;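 active = mean inhibition of triplicate wells above the hit cutoff set in the primary screen, cut at about 17% in these data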
Numbers stand for hits; i = inactive; nt = no result shown. Compounds with a hit are over-represented: about 1.9% of the library has one in this group of screens.

SMILES | NPY-Y1 PAM-ag | NPY Y2 blocker | NPY Y1 blocker | NPY2 pot ag | NPY1 antag ctr | NPY-Y2 ant conf
O=C(Nc1cccn(Cc2c(Cl)cccc2Cl)c1=O)c1c(Cl)cccc1Cl | i | 20.2 | i | i | i | i
CO/N=C(/CS(=O)Cc1ccc(Cl)cc1)c1ccc(Cl)cc1 (centres undefined) | i | 18.1 | i | i | i | i
COc1cc(/C=C2\SC(=S)N(N3CCOCC3)C2=O)cc(OC)c1OC | i | i | i | i | nt | nt
CC(C)COC(=O)c1cccc2c1-c1ccccc1/C2=N\O | i | 22 | i | i | i | 39
CCN(C(=O)c1cc2c(C)nc3ccccc3c2o1)c1cc(Cl)ccc1OC | i | nt | nt | i | nt | nt
CCOc1ccc(-n2c(-c3ccccc3)nnc2-c2ccccc2)cc1 | i | 20.6 | i | i | i | i
CCN(CC)S(=O)(=O)c1cc(C(=O)Oc2cccc(-c3cnc4ccccc4n3)c2)ccc1OC | i | 20 | i | i | 31 | i
COc1ccc(C(=O)Nc2ccccc2C(=O)NCc2ccco2)cc1OC | i | i | i | i | nt | nt
CCC(C)(C)n1nnnc1C(c1ccccc1)N1CCN(Cc2ccccc2)CC1 (centres undefined) | i | nt | i | i | nt | nt
O=C(NCc1cccnc1)c1ccc(Cl)c(S(=O)(=O)Nc2ccccc2C(=O)NCc2cccnc2)c1 | i | nt | i | i | nt | nt
OCC1CCCN(c2nc(CN3CCCCC3)nc3scc(-c4ccccc4)c23)C1 (centres undefined) | i | 23.2 | i | i | i | i
Cc1cccc(OCc2nc(C#N)c(NCc3ccc4c(c3)OCO4)o2)c1 | i | 26.8 | i | i | i | i
Cn1c(CSc2nc3ccccc3s2)n[nH]c1=S | i | i | i | i | nt | nt
CCN1C(=O)C(Cc2nc3ccccc3c(=O)n2-c2ccccc2)c2ccccc21 (centres undefined) | i | 23.3 | i | i | i | i
O=C(O)CCNC(=O)CCCn1nnc2ccccc2c1=O | i | nt | nt | i | nt | nt
COc1ccccc1CCc1nnc(CCC(=O)NC(C)Cn2nc(C)cc2C)o1 (centres undefined) | i | nt | i | i | nt | nt
CC1=NN(c2ccccc2)C(=O)/C1=C\c1ccc(Br)s1 | i | 17 | i | i | 31 | 34
CCCCNC(=O)c1onc(CSc2cc(C)ccc2C)c1C(=O)O | i | 21 | i | i | 31 | 25
Cc1cc(Cl)ccc1OCCCC(=O)N1CCCc2ccccc21 | i | 26.6 | i | i | 22.6 | 39.7
O=C(Nc1ccc(Cl)c(Cl)c1)c1csc(-c2ccccc2)n1 | i | i | i | i | nt | nt
O=C(NC1=NCCS1)c1ccc(Cl)c(S(=O)(=O)N2CCOCC2)c1 | i | nt | i | i | nt | nt
COc1ccc(CCNC(=O)CSc2nc(O)c(CC(C)C)c(=O)[nH]2)cc1OC | i | 17.4 | i | i | i | i
CCCOc1ccc(C2(C(=O)O)CCCC2)cc1 | i | 44.4 | i | i | i | i
FC(F)(F)c1nc(-c2cccs2)ncc1-c1nnnn1-c1ccc(Cl)cc1 | i | 24.6 | i | i | 25.7 | i
COc1ccc(C(=O)C2CCCN(Cc3cccn3-c3nccs3)C2)cc1F (centres undefined) | i | nt | i | i | nt | nt
SMILES | NPY-Y1 PAM-ag | NPY Y2 blocker | NPY Y1 blocker | NPY2 pot ag | NPY1 antag ctr | NPY-Y2 ant conf
O=C(COC(=O)c1cc(NS(=O)(=O)c2cccs2)ccc1O)Nc1ccccc1 | i | nt | nt | i | nt | nt
COc1cc([N+](=O)[O-])ccc1NC(=O)CCCOc1ccccc1 | i | 22 | i | i | i | i
Cc1ccn(C)c(=N)c1 | i | nt | nt | i | nt | nt
Cc1ccc(S(=O)(=O)N2CCN(c3nccnc3C#N)CC2)cc1 | i | nt | nt | i | nt | nt
Cc1ccc(NC(=O)C(=O)NCCOc2ccc(Cl)cc2)c(C)c1 | i | 21 | i | i | i | 20
Cc1nnc(SCCOc2ccccc2)s1 | i | nt | i | i | nt | nt
O=C(Nc1cccc(F)c1)NC1CCN(Cc2ccccc2)CC1 | i | nt | i | i | nt | nt
CNC(=O)c1ccsc1NC(=O)c1ccc(S(=O)(=O)N2CCCc3ccccc32)cc1 | i | 17.4 | i | i | 30.9 | 38.7
CCN(CC)CC(O)COc1ccc2c(c1)c(C(C)=O)c(C)n2-c1ccccc1 (centres undefined) | i | 17 | i | i | i | 32
CCOC(=O)Cn1c(S(=O)(=O)Cc2ccccc2Cl)nc(-c2ccccc2)c1-c1ccccc1 | i | 24 | i | i | i | i
CCn1c(C)nc2cc(C(=O)N3N=C(CCOC)CC3(O)C(F)(F)F)ccc21 (centres undefined) | i | nt | nt | i | nt | nt
COc1ccc(-c2nc(N)ncc2-c2csc(C)n2)c(O)c1OC | i | nt | i | i | nt | nt
